Source: PubChem BioAssay
Only some compounds are listed: those with a hit (about 3.8% of all), similar ones and a draw of the others.
KCNQ1 inh: blocks the human KCNQ1 potassium channel; CHO-K1 KCNQ1, FluxOR thallium flux fluorescence; stronger effect = higher value; B-score at 10 µM; 310,000 tested, 1.3% active; AID 2642;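 active = compounds whose thallium flux B-score, printed positive for inhibition, exceeds three library SD while starting fluorescence stays within three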;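 also: channel opened by potassium depolarization with thallium stimulus after 20 min compound exposure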
KCNQ1 act: potentiators or activators of human KCNQ1 potassium channel; CHO-K1 KCNQ1, thallium flux FluxOR fluorescence; stronger effect = higher value; 310,000 tested, 0.35% active; P51787; B-score at 10 µM;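 active = fluorescence ratio B-score, a plate-corrected score, at least three library SD, with initial intensity B-score within 5 SD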
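assay system = KCNQ1-transfected CHO-K1 cells | medium = assay buffer with matched DMSO | probe or stimulus = depolarizing K+/Tl+ stimulus, K2SO4 and Tl2SO4 each 12.5 mM in 5x stock | dosing = single dose | incubation = dye 90 min, compound 20 min, room temperature | detection = kinetic FluxOR fluorescence, 10 s baseline plus 110 s post-stimulus | evaluation = ratio B score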
KCNK3 block: human KCNK3 channel inhibition, primary screen; O14649; CHO-KCNK3 thallium flux, FluxOR fluorescence; stronger effect = lower value; B-score at 10 µM; 340,000 tested, 0.84% active;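 active = B-score under library mean minus 4 SD, starting fluorescence ratio at most library mean plus 5 SD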;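 also: more negative B-score means stronger inhibition of thallium flux through KCNK3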
Target sequence (O14649 whole entry, looked up): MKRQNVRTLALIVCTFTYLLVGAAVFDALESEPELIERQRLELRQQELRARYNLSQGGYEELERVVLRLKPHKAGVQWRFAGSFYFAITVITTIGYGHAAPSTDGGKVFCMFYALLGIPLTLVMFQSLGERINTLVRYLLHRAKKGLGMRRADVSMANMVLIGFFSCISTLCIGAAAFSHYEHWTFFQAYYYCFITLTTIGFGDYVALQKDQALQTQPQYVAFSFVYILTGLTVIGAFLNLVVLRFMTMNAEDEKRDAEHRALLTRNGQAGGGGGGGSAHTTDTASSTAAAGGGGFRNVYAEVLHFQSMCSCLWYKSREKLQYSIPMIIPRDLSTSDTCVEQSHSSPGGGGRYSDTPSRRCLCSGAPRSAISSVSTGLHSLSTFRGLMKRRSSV
Kir21 block: inhibitors of mouse Kir2.1 inward-rectifier potassium channel; B-score at 10 µM; 310,000 tested, 0.85% active; HEK293-Kir2.1, FluxOR thallium flux fluorescence; stronger effect = lower value;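 active = fluorescence ratio B-score at or below minus 3 SD of library scores, with starting-brightness B-score within 2 SD, cut at about -4.2 in these data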;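 also: channel flux triggered by added potassium and thallium sulfate stimulus; B-score of peak minus minimum fluorescence over baseline after thallium stimulus; more negative B-score means stronger Kir2.1 block with less thallium influx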
hERG protect: compounds protecting human hERG from proarrhythmic drug block; 310,000 tested, 0.51% active; activation (rescue from dofetilide block), less the hit threshold, % at 10 µM; CHO-hERG, FluxOR thallium flux, dofetilide IC70 present; Q12809;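 active = activation above the mean of controls blocked by dofetilide plus 5 SD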;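 also: thallium influx through hERG after potassium depolarization seen as dye fluorescence rise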
KCNK9 block: inhibitors of human KCNK9 two-pore domain potassium channel | HEK293 KCNK9, FluxOR thallium flux fluorescence; stronger effect = lower value | B-score at 10 µM | Q9NPC2 | 310,000 tested, 1.2% active | AID 488922;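 active = ratio B-score over 3 SD below the library mean, with starting fluorescence within 5 SD of its mean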;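 also: negative B-score means less thallium flux so channel inhibition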
Target sequence (Q9NPC2 whole entry, looked up, the tested form may be a part): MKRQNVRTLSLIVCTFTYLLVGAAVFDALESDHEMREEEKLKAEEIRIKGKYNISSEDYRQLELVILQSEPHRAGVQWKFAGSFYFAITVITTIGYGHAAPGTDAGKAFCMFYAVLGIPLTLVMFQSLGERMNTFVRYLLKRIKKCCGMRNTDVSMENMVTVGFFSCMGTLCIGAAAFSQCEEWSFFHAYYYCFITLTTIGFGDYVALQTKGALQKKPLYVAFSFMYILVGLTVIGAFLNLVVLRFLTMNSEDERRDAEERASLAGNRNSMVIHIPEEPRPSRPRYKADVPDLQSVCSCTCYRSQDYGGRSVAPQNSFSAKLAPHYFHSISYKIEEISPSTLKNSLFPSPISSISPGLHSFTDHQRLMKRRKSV
KCNK9 block conf: human KCNK9 inhibitor confirmation | shares compounds with KCNK9 block | HEK293 KCNK9 cells, FluxOR thallium flux fluorescence | 4,900 tested, 43% active | inhibition, % at 10 µM;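 active = thallium signal inhibited by more than 5 SD of the compound-free buffer control wells, on both duplicate plates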;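 also: 0% = assay buffer control wells without compound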
Kir21 sel: tests whether KCNK9 modulators also affect mouse Kir2.1; shares compounds with KCNK9 block; Kir2.1 cells, FluxOR thallium flux fluorescence; inhibition, % at 10 µM; 4,900 tested, 4% active; AID 492993;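 active = thallium signal drop more than 5 SD beyond the mean of the no-compound control wells, seen in both duplicate plates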;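 also: signal is fluorescence rise after thallium addition divided by baseline fluorescence; plate controls were assay buffer only for no effect and full block by chlorpromazine control for full effect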
HEK293 Tl ctr: second counter-screen for KCNK9 modulators: effect in non-induced cells. shares compounds with KCNK9 block. non-induced KCNK9-HEK293, FluxOR thallium flux. inhibition, % at 10 µM. 4,900 tested, 40% active. AID 492997;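 active = thallium signal drop beyond 5 SD of the untreated control mean, on both duplicate plates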;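 also: plate controls were buffer only IC0 wells for no effect and SID17386958 at its maximal inhibitory level for full effect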
KCNK3 inh conf: human KCNK3 channel inhibition, confirmation assay. ratio percent of control, % at 10 µM. 2,400 tested, 99% active. shares compounds with KCNK3 block. CHO-KCNK3 thallium flux, FluxOR fluorescence; 0% buffer, 100% carvedilol maximal block;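 active = ratio percent of control, averaged over triplicates, above buffer control mean plus 5 SD, cut at about 64% in these data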;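 also: ratio is the fluorescence rise from min to max over baseline after thallium stimulus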
KCNK3 uninduced: KCNK3 inhibitor counter-screen hit in non-induced cells | shares compounds with KCNK3 block | non-induced KCNK3 parental cells, FluxOR thallium flux; stronger effect = lower value | thallium flux ratio (lower = more inhibition) at 10 µM | 2,400 tested, 40% active | AID 651747;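 active = thallium flux ratio, averaged over three wells, more than 5 SD below the buffer control mean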;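 also: host cells are CHO cells without KCNK3 induction; ratio is peak minus trough fluorescence over baseline then normalized to buffer controls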
* marks the source's active call; other numbers are inactive results; ! = a repeat was not active.

How did COc1cc(O)cc2c1[C@@H]1Oc3c(ccc(O)c3CC=C(C)C)[C@@H]1CO2 do in these assays?
KCNQ1 inh: inactive; KCNQ1 act: inactive; KCNK3 block: inactive; Kir21 block: -5.2*; hERG protect: -26; KCNK9 block: -12*; KCNK9 block conf: 54%*; Kir21 sel: inactive; HEK293 Tl ctr: inactive; KCNK3 inh conf: 137*; KCNK3 uninduced: 0.12*

How did CCC(C)n1c(SCC(=O)Nc2cc(C(C)(C)C)nn2-c2ccccc2)nc2ccccc2c1=O (stereo not drawn) do in these assays?
KCNQ1 inh: 10*; KCNQ1 act: inactive; KCNK3 block: inactive; Kir21 block: 0.06; hERG protect: -5; KCNK9 block: -8.2*; KCNK9 block conf: 40%*; Kir21 sel: inactive; HEK293 Tl ctr: 38%*; KCNK3 inh conf: 105*; KCNK3 uninduced: 0.13*

What do the screens show for `O=[N+]([O-])c1cccc(C2CC(c3ccccc3)=NN2c2ccccc2)c1` (stereo not drawn)?
KCNQ1 inh: inactive; KCNQ1 act: inactive; KCNK3 block: inactive; Kir21 block: 1.5; hERG protect: -5; KCNK9 block: -10*; KCNK9 block conf: 56%*; Kir21 sel: inactive; HEK293 Tl ctr: 28%*; KCNK3 inh conf: 94*; KCNK3 uninduced: inactive

What do the screens show for `CC1CC(C)CN(S(=O)(=O)c2ccc3c(c2)CC(C)N3C(=O)C2CC2)C1` (stereo not drawn)?
KCNQ1 inh: inactive; KCNQ1 act: inactive; KCNK3 block: inactive; Kir21 block: -0.69; hERG protect: -9; KCNK9 block: inactive; KCNK9 block conf: inactive; Kir21 sel: inactive; HEK293 Tl ctr: inactive

What do the screens show for `COc1ccc(/C=C/C(=O)OCC(=O)NC2CCCC2)cc1`?
KCNK3 block: inactive

How did COc1ccc(S(=O)(=O)N(C)C)cc1NC(=O)CN1C(=O)NC2(CCCC2)C1=O do in these assays?
KCNQ1 inh: inactive; KCNQ1 act: inactive; KCNK3 block: inactive; Kir21 block: 0.47; hERG protect: -6; KCNK9 block: inactive

What do the screens show for `CC(C)CN(CC(C)C)C1=N/C(=C\c2ccco2)C(=O)N1c1ccccc1`?
KCNQ1 inh: inactive; KCNQ1 act: inactive; KCNK3 block: -9.2*; Kir21 block: 1.4; hERG protect: -7; KCNK9 block: -9.8*; KCNK9 block conf: 56%*; Kir21 sel: inactive; HEK293 Tl ctr: 46%*; KCNK3 inh conf: 125*; KCNK3 uninduced: inactive

What do the screens show for `N#CC1=C(N)n2c(s/c(=C\c3cccs3)c2=O)=C(C#N)C1c1cccs1` (stereo not drawn)?
KCNQ1 inh: inactive; KCNQ1 act: inactive; KCNK3 block: -9.4*; Kir21 block: 1.2; hERG protect: -9; KCNK9 block: -11*; KCNK9 block conf: 26%*; Kir21 sel: inactive; HEK293 Tl ctr: 39%*; KCNK3 inh conf: 96*; KCNK3 uninduced: 0.15*

How did CCC1CN(S(=O)(=O)c2cc(-c3cc(C)no3)ccc2OC)c2cc(C)ccc2O1 (stereo not drawn) do in these assays?
KCNQ1 inh: inactive; KCNQ1 act: inactive; KCNK3 block: -11*; Kir21 block: -1.3; hERG protect: -17; KCNK9 block: -11*; KCNK9 block conf: 36%*; Kir21 sel: inactive; HEK293 Tl ctr: 32%*; KCNK3 inh conf: 121*; KCNK3 uninduced: 0.15*

Results for CSc1nc(Cl)c(Cc2ccc(OC(C)C)cc2)c(N(C)C)n1 ?
KCNQ1 inh: inactive; KCNQ1 act: inactive; KCNK3 block: -8.8*; Kir21 block: 0.01; hERG protect: -20; KCNK9 block: -8.4*; KCNK9 block conf: inactive; Kir21 sel: inactive; HEK293 Tl ctr: 38%*; KCNK3 inh conf: 134*; KCNK3 uninduced: 0.13*

Results for O=c1cc(N2CCCCC2)c(-c2ccccc2)nn1Cc1c(Cl)cccc1Cl ?
KCNQ1 inh: 9*; KCNQ1 act: inactive; KCNK3 block: -8.8*; Kir21 block: -0.08; hERG protect: -10; KCNK9 block: -10*; KCNK9 block conf: 52%*; Kir21 sel: inactive; HEK293 Tl ctr: 25%*; KCNK3 inh conf: 98*; KCNK3 uninduced: 0.15*

How did CCc1ccc(-c2cc(C)no2)cc1S(=O)(=O)N1CCC(C)CC1 do in these assays?
KCNQ1 inh: inactive; KCNQ1 act: inactive; KCNK3 block: -10*; Kir21 block: 0.13; hERG protect: -11; KCNK9 block: -9.3*; KCNK9 block conf: inactive; Kir21 sel: inactive; HEK293 Tl ctr: 46%*; KCNK3 inh conf: 102*; KCNK3 uninduced: inactive

How did Cc1cccc(NC(=S)N/N=C/c2cccn2Cc2ccc(F)cc2)c1 do in these assays?
KCNQ1 inh: inactive; KCNQ1 act: inactive; KCNK3 block: -9.3*; Kir21 block: -2.1; hERG protect: -5; KCNK9 block: -14*; KCNK9 block conf: 60%*; Kir21 sel: inactive; HEK293 Tl ctr: inactive; KCNK3 inh conf: 63*; KCNK3 uninduced: inactive

Results for Cc1nn(Cc2ccc(C(=O)NC(C)(C)C)o2)c(C)c1Br ?
KCNQ1 inh: inactive; KCNQ1 act: inactive; KCNK3 block: inactive; Kir21 block: -0.67; hERG protect: -17; KCNK9 block: inactive

What do the screens show for `C#Cc1cccc(NC(=O)c2ccc(Cl)cc2Cl)c1`?
KCNQ1 inh: inactive; KCNQ1 act: inactive; KCNK3 block: inactive; Kir21 block: 0.76; hERG protect: -8; KCNK9 block: inactive

What do the screens show for `Clc1ccc(-c2nc3cnccn3c2Nc2ccc3c(c2)OCO3)cc1`?
KCNQ1 inh: inactive; KCNQ1 act: inactive; KCNK3 block: -9.7*; Kir21 block: 2.4; hERG protect: -15; KCNK9 block: -12*; KCNK9 block conf: 60%*; Kir21 sel: inactive; HEK293 Tl ctr: 24%*; KCNK3 inh conf: 105*; KCNK3 uninduced: inactive

What do the screens show for `Oc1cc2c(cc1C(c1ccc(Cl)c(Cl)c1)N1CCCC1)OCO2` (stereo not drawn)?
KCNQ1 inh: inactive; KCNQ1 act: inactive; KCNK3 block: -12*; Kir21 block: 0.73; hERG protect: -19; KCNK9 block: -8.7*; KCNK9 block conf: inactive; Kir21 sel: inactive; HEK293 Tl ctr: 41%*; KCNK3 inh conf: 136*; KCNK3 uninduced: 0.15*
